Measured values published in ChEMBL document CHEMBL1157490, “Imidazopyridines as VLA-4 integrin antagonists” (Bioorg Med Chem Lett, 2008).

Assays:
Integrin alpha-4/beta-1 = Integrin alpha-4/beta-1 (Homo sapiens, UniProt P05556+P13612); assay: Inhibition of integrin alpha4beta1 receptor in human whole blood by flow cytometry
Procedure, shortened: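 Human whole blood incubated with 3 mM MnCl2 and streptavidin-FITC, with or without 10 μg/mL biotinylated dimeric hVCAM-mFc. Compound added from tripling dilutions in TBS, 30 min at room temperature with shaking. Red cells lysed, leukocytes pelleted, washed twice in TBS and analysed by flow cytometry for bound VCAM; IC50 derived.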

Cytochrome P450 1A2 = target: T1, Cytochrome P450 1A2 (Homo sapiens, UniProt P05177); assay: Inhibition of CYP1A2; type: ADME
T1 sequence (P05177 whole entry): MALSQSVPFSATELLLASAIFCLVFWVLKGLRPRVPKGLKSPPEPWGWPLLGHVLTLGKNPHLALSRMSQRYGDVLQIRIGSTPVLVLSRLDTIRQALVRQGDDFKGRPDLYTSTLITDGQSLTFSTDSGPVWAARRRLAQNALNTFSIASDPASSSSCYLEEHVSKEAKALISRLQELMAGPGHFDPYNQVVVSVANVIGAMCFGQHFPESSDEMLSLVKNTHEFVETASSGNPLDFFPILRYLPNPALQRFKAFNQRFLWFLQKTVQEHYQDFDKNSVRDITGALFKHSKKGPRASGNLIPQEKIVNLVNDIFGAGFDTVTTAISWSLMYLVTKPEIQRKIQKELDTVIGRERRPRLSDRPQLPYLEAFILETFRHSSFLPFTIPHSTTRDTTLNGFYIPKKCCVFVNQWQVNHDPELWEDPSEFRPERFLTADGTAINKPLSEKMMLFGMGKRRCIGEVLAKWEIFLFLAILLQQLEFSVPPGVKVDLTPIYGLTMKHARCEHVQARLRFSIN

Cytochrome P450 2D6 = Cytochrome P450 2D6 (Homo sapiens, UniProt P10635); assay: Inhibition of CYP2D6; type: ADME
[1] = Metabolic stability in rat microsomes assessed as intrinsic clearance at 0.5 uM; type: ADME, Microsome
[2] = Metabolic stability in mouse microsomes assessed as intrinsic clearance at 0.5 uM; type: ADME, Microsome
[3] = Metabolic stability in human microsomes assessed as intrinsic clearance at 0.5 uM; type: ADME, Microsome
Cytochrome P450 3A4 = Cytochrome P450 3A4 (Homo sapiens, UniProt P08684); assay: Inhibition of CYP3A4; type: ADME
Cytochrome P450 2C9 = Cytochrome P450 2C9 (Homo sapiens, UniProt P11712); assay: Inhibition of CYP2C9; type: ADME
Cytochrome P450 2C9, sequence (P11712 whole entry): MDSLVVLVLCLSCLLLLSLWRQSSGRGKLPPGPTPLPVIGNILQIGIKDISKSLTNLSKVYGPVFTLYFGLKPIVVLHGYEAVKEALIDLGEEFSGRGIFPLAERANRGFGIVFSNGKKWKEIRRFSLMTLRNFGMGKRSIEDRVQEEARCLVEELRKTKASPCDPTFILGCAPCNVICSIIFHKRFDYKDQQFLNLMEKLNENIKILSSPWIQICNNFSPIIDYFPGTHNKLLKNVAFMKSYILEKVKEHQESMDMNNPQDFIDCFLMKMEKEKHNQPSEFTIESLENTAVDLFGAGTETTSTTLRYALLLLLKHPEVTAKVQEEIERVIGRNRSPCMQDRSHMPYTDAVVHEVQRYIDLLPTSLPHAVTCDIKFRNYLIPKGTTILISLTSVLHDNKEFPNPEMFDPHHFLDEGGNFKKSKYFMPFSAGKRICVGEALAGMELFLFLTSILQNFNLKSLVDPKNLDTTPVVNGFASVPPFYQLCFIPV

Cytochrome P450 3A4, sequence (P08684 whole entry): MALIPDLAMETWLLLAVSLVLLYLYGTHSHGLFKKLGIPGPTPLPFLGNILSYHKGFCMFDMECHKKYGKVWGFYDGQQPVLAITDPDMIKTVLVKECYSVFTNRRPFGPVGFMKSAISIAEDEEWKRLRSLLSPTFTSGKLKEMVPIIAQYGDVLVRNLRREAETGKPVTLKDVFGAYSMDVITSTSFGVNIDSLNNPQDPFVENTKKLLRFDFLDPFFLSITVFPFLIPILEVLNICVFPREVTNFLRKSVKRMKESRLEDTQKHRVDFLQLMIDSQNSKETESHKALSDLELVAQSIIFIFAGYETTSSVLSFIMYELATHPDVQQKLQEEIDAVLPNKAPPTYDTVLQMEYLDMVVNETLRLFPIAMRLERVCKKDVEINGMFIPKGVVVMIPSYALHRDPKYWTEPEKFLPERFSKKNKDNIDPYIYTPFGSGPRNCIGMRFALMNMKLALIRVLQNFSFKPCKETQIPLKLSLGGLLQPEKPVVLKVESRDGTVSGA
Integrin alpha-4/beta-1, sequence (P05556 whole entry): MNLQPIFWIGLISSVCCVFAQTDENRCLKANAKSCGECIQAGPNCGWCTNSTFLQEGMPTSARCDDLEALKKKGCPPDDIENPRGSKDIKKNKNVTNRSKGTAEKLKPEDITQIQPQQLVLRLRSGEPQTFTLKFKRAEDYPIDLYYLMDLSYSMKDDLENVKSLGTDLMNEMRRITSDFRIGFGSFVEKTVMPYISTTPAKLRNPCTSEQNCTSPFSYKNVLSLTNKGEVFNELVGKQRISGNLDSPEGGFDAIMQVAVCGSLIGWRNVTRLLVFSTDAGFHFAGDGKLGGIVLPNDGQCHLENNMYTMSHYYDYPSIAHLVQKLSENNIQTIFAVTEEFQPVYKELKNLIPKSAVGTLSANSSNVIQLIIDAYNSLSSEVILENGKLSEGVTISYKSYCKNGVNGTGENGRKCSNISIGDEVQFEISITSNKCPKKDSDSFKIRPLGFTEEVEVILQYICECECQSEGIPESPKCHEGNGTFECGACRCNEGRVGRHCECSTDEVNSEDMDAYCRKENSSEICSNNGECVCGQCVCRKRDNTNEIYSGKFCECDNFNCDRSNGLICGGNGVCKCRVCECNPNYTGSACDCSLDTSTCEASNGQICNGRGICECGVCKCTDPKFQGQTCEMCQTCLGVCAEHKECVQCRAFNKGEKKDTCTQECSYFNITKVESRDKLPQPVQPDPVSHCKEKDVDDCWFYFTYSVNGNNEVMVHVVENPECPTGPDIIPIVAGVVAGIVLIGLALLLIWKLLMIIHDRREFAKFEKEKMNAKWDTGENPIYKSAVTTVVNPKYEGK
Integrin alpha-4/beta-1, sequence (P13612 whole entry): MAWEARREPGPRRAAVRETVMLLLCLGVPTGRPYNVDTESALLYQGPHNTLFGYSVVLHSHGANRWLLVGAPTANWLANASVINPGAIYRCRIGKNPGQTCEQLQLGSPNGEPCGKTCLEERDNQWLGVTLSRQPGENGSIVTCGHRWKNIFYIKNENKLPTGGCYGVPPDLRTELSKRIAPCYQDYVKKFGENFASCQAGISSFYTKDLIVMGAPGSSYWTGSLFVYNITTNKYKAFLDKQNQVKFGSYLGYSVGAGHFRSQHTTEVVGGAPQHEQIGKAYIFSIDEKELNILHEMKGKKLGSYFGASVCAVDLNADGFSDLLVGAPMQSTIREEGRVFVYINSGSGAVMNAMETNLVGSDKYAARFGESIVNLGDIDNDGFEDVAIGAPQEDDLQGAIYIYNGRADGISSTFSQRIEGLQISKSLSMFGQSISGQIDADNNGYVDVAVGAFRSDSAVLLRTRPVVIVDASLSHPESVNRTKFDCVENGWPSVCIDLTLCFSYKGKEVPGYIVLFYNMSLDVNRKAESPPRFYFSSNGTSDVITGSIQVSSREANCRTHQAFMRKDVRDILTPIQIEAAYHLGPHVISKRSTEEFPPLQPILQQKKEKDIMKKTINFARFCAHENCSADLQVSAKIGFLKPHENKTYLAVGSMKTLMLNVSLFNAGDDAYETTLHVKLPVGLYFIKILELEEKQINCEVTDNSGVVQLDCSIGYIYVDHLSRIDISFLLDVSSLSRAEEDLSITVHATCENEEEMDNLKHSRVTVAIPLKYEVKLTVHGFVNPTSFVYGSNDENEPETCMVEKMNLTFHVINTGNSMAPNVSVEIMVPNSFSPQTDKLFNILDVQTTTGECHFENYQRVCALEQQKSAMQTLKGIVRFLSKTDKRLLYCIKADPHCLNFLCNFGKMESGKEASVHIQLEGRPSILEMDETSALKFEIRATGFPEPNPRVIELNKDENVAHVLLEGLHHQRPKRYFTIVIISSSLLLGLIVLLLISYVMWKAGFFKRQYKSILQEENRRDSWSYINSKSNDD
Cytochrome P450 2D6, sequence (P10635 whole entry): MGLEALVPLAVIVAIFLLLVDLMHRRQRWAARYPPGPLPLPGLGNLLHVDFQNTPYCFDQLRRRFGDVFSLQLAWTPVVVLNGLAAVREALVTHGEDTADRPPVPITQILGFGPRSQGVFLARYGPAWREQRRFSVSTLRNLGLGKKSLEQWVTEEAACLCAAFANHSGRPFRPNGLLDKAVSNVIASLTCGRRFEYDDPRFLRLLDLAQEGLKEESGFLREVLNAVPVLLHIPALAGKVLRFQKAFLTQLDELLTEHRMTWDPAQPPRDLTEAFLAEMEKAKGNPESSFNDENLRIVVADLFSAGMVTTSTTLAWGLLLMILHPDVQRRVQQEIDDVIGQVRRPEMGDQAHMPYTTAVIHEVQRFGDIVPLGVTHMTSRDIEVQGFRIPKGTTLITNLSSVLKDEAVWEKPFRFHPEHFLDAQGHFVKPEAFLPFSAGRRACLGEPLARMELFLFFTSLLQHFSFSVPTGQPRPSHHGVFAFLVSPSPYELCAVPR

Row | IC50 (Integrin alpha-4/beta-1) [nM] | SMILES | further results
1 | 8 | O=C(O)[C@H](Cc1ccc(-n2c(-c3ccc(C(F)(F)F)nc3)nc3cccnc32)cc1)NC1=C(Br)C(=O)C12CCCCC2 | –
2 | 22 | CN(C)c1ccc(-c2nc3cccnc3n2-c2ccc(C[C@H](NC3=C(Br)C(=O)C34CCCCC4)C(=O)O)cc2)cn1 | –
3 | 11 | CSCCc1nc2cccnc2n1-c1ccc(C[C@H](NC2=C(Br)C(=O)C23CCCCC3)C(=O)O)cc1 | –
4 | 10 | N#CCc1nc2cccnc2n1-c1ccc(C[C@H](NC2=C(Br)C(=O)C23CCCCC3)C(=O)O)cc1 | –
5 | 3 | CC(C)(C)c1nc2cccnc2n1-c1ccc(C[C@H](NC2=C(Br)C(=O)C23CCCCC3)C(=O)O)cc1 | –
6 | 3 | O=C(O)[C@H](Cc1ccc(-n2c(-c3ccc(Cl)nc3)nc3cccnc32)cc1)NC1=C(Br)C(=O)C12CCCCC2 | –
7 | 9 | CNc1ccc(-c2nc3cccnc3n2-c2ccc(C[C@H](NC3=C(Br)C(=O)C34CCCCC4)C(=O)O)cc2)cn1 | –
8 | 2 | O=C(O)[C@H](Cc1ccc(-n2c(C3(C(F)(F)F)CC3)nc3cccnc32)cc1)NC1=C(Br)C(=O)C12CCCCC2 | IC50 (Cytochrome P450 1A2): > 100000 nM; IC50 (Cytochrome P450 2D6): > 100000 nM; microsomal CLint at 0.5 µM [1]: 52 µL/min/mg; microsomal CLint at 0.5 µM [2]: 15 µL/min/mg; microsomal CLint at 0.5 µM [3]: 6 µL/min/mg; IC50 (Cytochrome P450 3A4): 10000 nM; IC50 (Cytochrome P450 2C9): 8000 nM
9 | 504 | O=C(O)[C@H](Cc1ccc(-n2c(-c3cccnc3)nc3cnccc32)cc1)NC1=C(Cl)C(=O)C12CCCCC2 | –
10 | 2680 | O=C(O)[C@H](Cc1ccc(-n2c(-c3cccnc3)nc3cc(F)ccc32)cc1)NC1=C(Br)C(=O)C12CCCCC2 | –
11 | 8 | O=C(O)[C@H](Cc1ccc(-n2c(CC3CC3)nc3cccnc32)cc1)NC1=C(Br)C(=O)C12CCCCC2 | –
12 | 24 | O=C(O)[C@H](Cc1ccc(-n2c(-c3cccnc3)nc3cccnc32)cc1)NC1=CC(=O)C12CCCCC2 | –

Second part, the molecule before the results:

Row | SMILES | IC50 (Integrin alpha-4/beta-1) [nM] | further results
13 | O=C(O)[C@H](Cc1ccc(-n2c(-c3ccc(N4CCCCC4)nc3)nc3cccnc32)cc1)NC1=C(Br)C(=O)C12CCCCC2 | 83 | –
14 | CN(C)c1ccnc(-c2nc3cccnc3n2-c2ccc(C[C@H](NC3=C(Br)C(=O)C34CCCCC4)C(=O)O)cc2)c1 | 46 | –
15 | O=C(O)[C@H](Cc1ccc(-n2c(C3CC3)nc3cccnc32)cc1)NC1=C(Br)C(=O)C12CCCCC2 | 95 | –
16 | CC1(C)C(=O)C(Cl)=C1N[C@@H](Cc1ccc(-n2c(-c3cccnc3)nc3cccnc32)cc1)C(=O)O | 19 | –
17 | CC1(C)C(=O)C(Br)=C1N[C@@H](Cc1ccc(-n2c(-c3cccnc3)nc3cccnc32)cc1)C(=O)O | 10 | –
18 | O=C(O)[C@H](Cc1ccc(-n2c(C(F)(F)F)nc3cccnc32)cc1)NC1=C(Br)C(=O)C12CCCCC2 | 22 | –
19 | CC1(C)C(=O)C=C1N[C@@H](Cc1ccc(-n2c(-c3cccnc3)nc3cccnc32)cc1)C(=O)O | 126 | –
20 | O=C(O)[C@H](Cc1ccc(-n2c(-c3cccnc3)nc3cnccc32)cc1)NC1=CC(=O)C12CCCCC2 | 1620 | –
21 | O=C(O)[C@H](Cc1ccc(-n2c(C3COCCN3)nc3cccnc32)cc1)NC1=C(Br)C(=O)C12CCCCC2 (stereo partly specified) | 10 | –
22 | O=C(O)[C@H](Cc1ccc(-n2c(-c3cccnc3)nc3cccnc32)cc1)NC1=C(Br)C(=O)C12CCCCC2 | 3 | IC50 (Cytochrome P450 1A2): > 100000 nM; IC50 (Cytochrome P450 2D6): > 100000 nM; microsomal CLint at 0.5 µM [1]: 48 µL/min/mg; microsomal CLint at 0.5 µM [2]: 11 µL/min/mg; microsomal CLint at 0.5 µM [3]: < 1 µL/min/mg; IC50 (Cytochrome P450 3A4): 62000 nM; IC50 (Cytochrome P450 2C9): 10000 nM
23 | CC(C)c1nc2cccnc2n1-c1ccc(C[C@H](NC2=C(Br)C(=O)C23CCCCC3)C(=O)O)cc1 | 9 | IC50 (Cytochrome P450 1A2): > 100000 nM; IC50 (Cytochrome P450 2D6): > 100000 nM; microsomal CLint at 0.5 µM [1]: 38 µL/min/mg; microsomal CLint at 0.5 µM [2]: 14 µL/min/mg; microsomal CLint at 0.5 µM [3]: 4 µL/min/mg; IC50 (Cytochrome P450 3A4): 79000 nM; IC50 (Cytochrome P450 2C9): 18000 nM
24 | O=C(O)[C@H](Cc1ccc(-n2c(C3CCCNC3)nc3cccnc32)cc1)NC1=C(Br)C(=O)C12CCCCC2 (stereo partly specified) | 6 | –
25 | O=C(O)[C@H](Cc1ccc(-n2c(-c3cccnc3)nc3cnccc32)cc1)NC1=C(Br)C(=O)C12CCCCC2 | 236 | –
26 | O=C(O)[C@H](Cc1ccc(-n2c(C3CCC3)nc3cccnc32)cc1)NC1=C(Br)C(=O)C12CCCCC2 | 18 | –
27 | CC(C)Cc1nc2cccnc2n1-c1ccc(C[C@H](NC2=C(Br)C(=O)C23CCCCC3)C(=O)O)cc1 | 11 | –
28 | Cc1nc2cccnc2n1-c1ccc(C[C@H](NC2=C(Br)C(=O)C23CCCCC3)C(=O)O)cc1 | 570 | –
29 | O=C(O)[C@H](Cc1ccc(-n2c(C3CCNCC3)nc3cccnc32)cc1)NC1=C(Br)C(=O)C12CCCCC2 | 13 | –
30 | CC(C)SC1=C(N[C@@H](Cc2ccc(-n3c(-c4cccnc4)nc4cccnc43)cc2)C(=O)O)C2(CCCCC2)C1=O | 2 | –
31 | O=C(O)[C@H](Cc1ccc(-n2c(-c3ccccc3)nc3cccnc32)cc1)NC1=C(Br)C(=O)C12CCCCC2 | 71 | –
32 | O=C(O)[C@H](Cc1ccc(-n2c(C3CCCCN3)nc3cccnc32)cc1)NC1=C(Br)C(=O)C12CCCCC2 (stereo partly specified) | 3 | –
33 | CSC1=C(N[C@@H](Cc2ccc(-n3c(-c4cccnc4)nc4cccnc43)cc2)C(=O)O)C2(CCCCC2)C1=O | 2 | –
34 | O=C(O)[C@H](Cc1ccc(-n2c(-c3cccnc3)nc3cccnc32)cc1)NC1=C(Cl)C(=O)C12CCCCC2 | 7 | –
35 | O=C(O)[C@H](Cc1ccc(-n2c(C3CCCC3)nc3cccnc32)cc1)NC1=C(Br)C(=O)C12CCCCC2 | 14 | –
